# Hits are enriched below; roughly 3.1% of the tested compounds scored in any of these assays.
# rCAG RNA binder: binds r(CAG) RNA repeats; r(CAG) RNA repeat, TO-PRO-1 dye displacement fluorescence; inhibition, % at 3 µM; actives 1.3% (n = 370,000); AID 651821;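 active = inhibition above the plate cutoff, the mean of all test compounds on that plate plus 3 SD, cut at about 35% in these data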;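 also: higher means more dye released from RNA so lower well fluorescence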
# MBD2 DNA inh: inhibitors of human MBD2 binding to methylated oligonucleotide | inhibition, % at 4.4 µM | TR-FRET | Q9UBB5 | actives 0.31% (n = 370,000); in the data active = inhibition above about 13%
# UHRF1 MBD2 ctr: blocks human UHRF1 binding to methylated DNA; Q96T88; UHRF1 binding to methylated oligo, TR-FRET; inhibition, % at 4.4 µM; actives 0.75% (n = 370,000); AID 687016; in the data active = inhibition above about 21%;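 also: UHRF1 SRA domain binding a hemimethylated CpG hairpin DNA probe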
# Target sequence (Q96T88 whole entry, looked up, the tested form may be a part): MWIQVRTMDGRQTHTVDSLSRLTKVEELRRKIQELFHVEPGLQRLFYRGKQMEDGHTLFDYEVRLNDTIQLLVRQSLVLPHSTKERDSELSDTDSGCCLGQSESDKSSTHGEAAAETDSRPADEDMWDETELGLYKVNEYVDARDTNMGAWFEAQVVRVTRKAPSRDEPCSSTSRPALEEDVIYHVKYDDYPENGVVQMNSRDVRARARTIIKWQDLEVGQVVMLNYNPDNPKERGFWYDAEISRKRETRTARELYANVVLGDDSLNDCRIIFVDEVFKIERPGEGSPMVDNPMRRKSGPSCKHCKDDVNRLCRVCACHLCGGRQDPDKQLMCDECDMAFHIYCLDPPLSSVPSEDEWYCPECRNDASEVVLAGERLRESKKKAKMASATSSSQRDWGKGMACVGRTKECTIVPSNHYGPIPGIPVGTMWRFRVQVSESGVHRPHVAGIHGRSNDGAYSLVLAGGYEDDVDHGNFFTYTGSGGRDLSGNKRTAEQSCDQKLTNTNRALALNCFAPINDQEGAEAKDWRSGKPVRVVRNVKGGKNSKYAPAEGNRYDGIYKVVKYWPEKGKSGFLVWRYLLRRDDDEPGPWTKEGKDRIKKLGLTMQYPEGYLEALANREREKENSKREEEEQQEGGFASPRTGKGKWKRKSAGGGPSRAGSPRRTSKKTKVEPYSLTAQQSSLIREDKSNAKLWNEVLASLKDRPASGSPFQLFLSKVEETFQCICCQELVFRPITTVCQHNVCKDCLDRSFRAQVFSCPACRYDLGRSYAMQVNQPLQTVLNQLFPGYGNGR
# LEDGF integ inh: blocks HIV-1 LEDGF/p75-dependent DNA integration | inhibition, % at 3.7 µM | TR-FRET IN-LEDGF/p75 DNA integration, Eu/Cy5 | actives 0.64% (n = 370,000);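 active = inhibition above the screen-wide mean plus 3 SD, cut at about 13% in these data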;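 also: signal is the Cy5 over europium emission ratio at 671 and 618 nm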
# CSN deneddyl inh: blocks human CSN-mediated cullin deneddylation | Purified CSN, SCF-Nedd8-OG deneddylation, fluorescence polarization | inhibition, % at 12.5 µM | Q92905 | actives 0.38% (n = 360,000);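 active = pattern-corrected inhibition above about 35%, with an unprinted fluorescence ratio check between 0.5 and 1.5, limit read from the data, passing the limit was not always enough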
#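 test system = HEK293T-derived human Csn5 enzyme | amount = 0.24 nM Csn5 enzyme, final concentration | medium = Tris/NaCl/DTT buffer, pH 7.5 | schedule = 90 min reaction at room temperature | signal = FP | evaluation = inhibition of Csn5 cleavage, % | compound dosing = single dose of 12.5 µM compound with 0.25% DMSO | probe or stimulus = 10 nM SCFSkp2-Nedd8OG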
# ATG4B inh: inhibitors of human ATG4B cysteine protease. actives 0.51% (n = 340,000). Q9Y4P1. ATG4B cleavage of LC3-PLA2, NBD-HPC fluorescence, 1 h. inhibition, % at 8.33 µM; in the data active = inhibition above about 40%
# rCAG binder conf: r(CAG) RNA repeat binding, confirmation | shares compounds with rCAG RNA binder | TO-PRO-1 dye displacement fluorescence | inhibition, % at 3 µM | actives 70% (n = 4,300);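 active = inhibition above a per-plate cutoff, the mean inhibition of sample wells plus 3 SD, cut at about 35% in these data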;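 also: loss of TO-PRO-1 fluorescence as compound displaces dye from 1x1 AA loop RNA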
# dCAG dye counter: DNA CAG dye complex inhibition counter-screen | shares compounds with rCAG RNA binder | d(CAG) DNA oligo TO-PRO-1 dye displacement, fluorescence | inhibition, % at 3 µM | actives 94% (n = 4,300) | AID 652068;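 active = inhibition above its plate's cutoff, the mean test-well inhibition plus 3 SD, cut at about 4.8% in these data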;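 also: hits displace the dye from DNA and so lower well fluorescence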
# dCAG dye DR: DNA CAG dye complex inhibition, dose response counter-screen; actives 20% (n = 250); DNA CAG/GTC duplex TO-PRO-1 dye displacement fluorescence; shares compounds with rCAG RNA binder; IC50, µM; in the data active = IC50 below about 10 µM
# Numbers stand for hits; – = inactive; · = not tested or not shown.
SMILES,rCAG RNA binder,MBD2 DNA inh,UHRF1 MBD2 ctr,LEDGF integ inh,CSN deneddyl inh,ATG4B inh,rCAG binder conf,dCAG dye counter,others
Cc1ccccc1-c1cc(C(=O)Nc2sc(C(=O)OC(C)C)c(C)c2C#N)c2ccccc2n1,47,–,–,–,–,–,62,28,
O=C(CSc1ccc(Cl)cc1)NC1=NN(c2ccccc2)C(=O)C1,55,–,–,–,–,–,–,10,
O=C(CNS(=O)(=O)c1cccs1)N1CCN(c2ncccn2)CC1,–,–,–,–,·,·,·,·,
COc1cc(/C=C2/C(=O)NN(c3cccc(F)c3)C2=O)ccc1OC(=O)c1ccco1,45.7,–,–,–,–,–,81.7,44.5,
CCOC(=O)C1=C(C)Nc2ccccc2N/C1=N\S(=O)(=O)c1cccc(Cl)c1,–,–,–,–,–,–,·,·,
CCOc1ccc2nc(NC(=O)CSc3nc(-c4ccccc4)c(C#N)c(=O)[nH]3)sc2c1,83,–,–,–,–,–,88,69,
Cc1cccc(Nc2nnc(SCC(O)=C(C#N)c3nc4ccccc4[nH]3)s2)c1,42,–,–,–,–,–,48,24,
COc1cc(/C=N/NS(=O)(=O)c2ccc3ccccc3c2)ccc1OCc1ccc(C(=O)O)cc1,48,–,–,–,–,–,40,11,
N#C/C(=C(/O)CCl)c1nc(-c2ccccc2)cs1,42,–,–,–,–,–,38,18,
Cc1cc(C(=O)O[C@H]2CCC[C@]3(C(=O)N(Cc4ccccc4)c4ccccc43)[C@H]2NC(=O)CCc2ccccc2)no1,–,–,–,–,·,·,·,·,
O=C(O)c1cc(N/N=C/c2ccc(-c3ccc(F)cc3)o2)ccc1Cl,56,–,–,–,–,–,38,12,
Cc1nnsc1NC(=O)OCc1ccc(Cl)cc1Cl,–,–,–,–,–,–,·,·,
CC1CCc2c(sc(NC(=O)COC(=O)c3ccc(NC(=O)CC#N)cc3)c2C#N)C1 (stereo unspecified),39.4,–,–,–,–,–,37.0,17.7,
COc1ccc(OC[C@@H](O)CN2CCC(C(O)(c3ccccc3)c3ccccc3)CC2)cc1,–,–,–,–,·,·,·,·,
C[C@H](CCC(=O)O)[C@H]1CC[C@H]2[C@@H]3[C@H](O)C[C@@H]4C[C@H](O)CC[C@]4(C)[C@H]3CC[C@]12C,37,–,–,–,–,–,–,–,
COc1ccc(CNC(=O)c2sc3nc(C)c(Cl)c(C)c3c2N)cc1,–,–,–,–,·,·,·,·,
COC(=O)CC(c1ccccc1F)N1Cc2ccccc2C1=O (stereo unspecified),–,–,–,–,–,–,·,·,
O=C(Nc1c(-c2ccc(C(F)(F)F)cc2)nc2ncccn12)C1CC1,–,–,–,–,·,·,·,·,
O=C(O)c1cc(S(=O)(=O)N2CCN(C(c3ccccc3)c3ccccc3)CC2)ccc1Cl,54.9,–,–,–,–,–,49.4,17.4,
Cc1ccc(-c2nc3ccc(C)cn3c2Cc2ccccc2C(F)(F)F)cc1,36,–,–,–,–,·,–,–,
COc1cc2c(cc1NC(=O)CSc1nnc(COc3ccccc3)n1Cc1ccco1)oc1ccccc12,–,–,–,–,·,·,·,·,
Cc1cccc(C)c1NC(=O)[C@H]1CC(=O)O[C@@H]1c1ccccc1,–,–,–,–,·,·,·,·,
CCC(C(=O)Nc1ccc(C(=O)Nc2ccccc2C(=O)O)cc1)c1ccccc1 (stereo unspecified),74.6,–,–,–,–,–,67.3,27.1,
CCCCCCCCN1C(=O)[C@@H](CC(=O)N2CCCC2)C[C@@]2(C(=O)OC)C1=C[C@H](COCc1ccccc1)O[C@@H]2C,–,–,–,–,·,·,·,·,
COC(=O)C1CN(Cc2cn(Cc3ccc(OC)cc3)nn2)CCS(=O)(=O)N1Cc1ccccc1 (stereo unspecified),–,–,–,–,·,·,·,·,
SMILES,rCAG RNA binder,MBD2 DNA inh,UHRF1 MBD2 ctr,LEDGF integ inh,CSN deneddyl inh,ATG4B inh,rCAG binder conf,dCAG dye counter,others
CSc1ccc(CN2CCCC(CO)(Cc3ccccc3)C2)cc1 (stereo unspecified),–,–,–,–,–,–,·,·,
Nc1cc(=O)[nH]c(SCC(=O)Nc2ccc([N+](=O)[O-])cc2)n1,–,–,–,–,–,–,·,·,
O=[N+]([O-])c1ccc(-c2nc(Nc3ccc(O)cc3)c3ccccc3n2)cc1,36.6,–,–,–,–,–,–,10.3,
N#CCC[C@@H]1CC[C@]2(CCCN(Cc3ccc(Br)cc3)C2)O1,–,–,–,–,·,·,·,·,
Cc1nn(CCC(=O)NNC(=O)Nc2ccc(Cl)cc2)c(C)c1[N+](=O)[O-],–,–,–,–,·,·,·,·,
Cc1nn(-c2ccccc2)c2sc(-c3n[nH]c(=S)o3)cc12,65,–,–,–,–,–,–,8.0,
CC1(C(=O)NS(=O)(=O)Cc2ccccc2C(F)(F)F)CCN1C(=O)C/C=C/c1ccccc1 (stereo unspecified),46.0,–,–,–,–,·,51.4,10.5,dCAG dye DR=–
O=C(CC1S/C(=N/N=C/c2c[nH]c3ccc(OCc4ccccc4)cc23)NC1=O)Nc1ccccc1 (stereo unspecified),40,–,–,–,–,–,50,27,
C[C@@H](CN1C(=O)C(=O)NC[C@@H]1Cc1ccc(O)cc1)NC(=O)Cc1ccccc1,–,–,–,–,–,–,·,·,
CCOC(=O)/C(=C/c1ccc(OC(=O)c2ccccc2)cc1)C(C)=O,–,–,–,–,–,–,·,·,
O=C(CN1c2ccccc2Sc2ccccc21)NNC(=S)Nc1ccc(Cl)cc1,62,–,–,–,–,–,65,31,dCAG dye DR=–
Cc1ccc(S(=O)(=O)NN=C(c2ccccc2)c2cccs2)cc1,35.6,–,–,–,–,·,–,6.7,
C=CCN1C(=O)[C@@H](CC(=O)N2CCN(C(=O)C3CC3)CC2)[C@]2(C(=O)OCC)CCCCC/C=C/12,–,–,–,–,·,·,·,·,
Cc1onc(-c2ccccc2)c1C(=O)NC(=S)Nc1sc2c(c1C#N)CCC(C)C2 (stereo unspecified),42,–,–,–,–,–,–,15,
S=c1[nH]nc(-c2n[nH]c3c2CCC3)n1N=Cc1c2ccccc2cc2ccccc12,–,–,–,–,·,·,·,·,
CC(=O)Oc1ccc(C(=O)Nc2ccccc2C(=O)Nc2cccc(C(=O)O)c2)cc1,–,–,–,–,–,–,·,·,
CCOC(=O)CC[C@H]1CC[C@]2(CCCN(C3CCCCC3)C2)O1,–,–,–,–,·,·,·,·,
C[C@@H]1[C@@H](c2ccccc2)c2cc3ccccc3nc2-c2nc3ccccc3cc2[C@@H]1C(=O)N1CCCC1,–,–,–,–,·,·,·,·,
